ChEMBL document CHEMBL1671644, “Inhibition of human immunodeficiency virus type 1 infection by the candidate microbicide dapivirine, a nonnucleoside reverse transcriptase inhibitor” (Antimicrob Agents Chemother, 2009)

Assays:
[1] = Toxicity against human cervical tissue explants after 24 hrs by MTT assay
Procedure, shortened: (§1)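 Ectocervical tissue explants, uninfected, exposed to drug for 2 or 24 h at 37°C. Viability by MTT dye reduction per milligram tissue, read right after exposure or after overnight culture following the 2-h exposure, as percent of unexposed controls. Four donors, each condition in triplicate; CC50 by nonlinear regression.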

[2] = Toxicity against human cervical tissue explants after 2 hrs by MTT assay; procedure, shortened: as §1
[3] = test system: Human immunodeficiency virus 1; assay: Antiviral activity against HIV-1 subtype CRF01_AE V022822 infected in human MT4 cells assessed as inhibition of viral replication relative to HIV-1 3B; format: functional
Procedure, shortened: (§2)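 MT-4 cells (3 x 10^4/well) infected with site-directed mutants or recombinant clinical isolates (200 TCID50/well) with drug, cultured 3 to 5 days. Viability read by MTT colorimetric antivirogram assay. IC50 by nonlinear regression; fold change = IC50 for the test isolate / IC50 for wild-type HIV-1 IIIB tested in parallel (mean or median).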

[4] = test system: Human immunodeficiency virus 1; assay: Antiviral activity against HIV-1 subtype H V029523 harboring NNRTI K101Q and V179I mutant infected in human MT4 cells assessed as inhibition of viral replication relative to HIV-1 3B; format: functional; procedure, shortened: as §2
[5] = test system: Human immunodeficiency virus 1; assay: Antiviral activity against HIV-1 subtype B V022815 infected in human MT4 cells assessed as inhibition of viral replication relative to HIV-1 3B; format: functional
Procedure, shortened: (§3)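 Recombinant clinical HIV-1 isolates (200 TCID50/well) were tested in MT-4 cells (3 x 10^4/well) over 3–5 days, with an MTT viability read-out. IC50 was fitted by nonlinear regression. Fold change is the isolate IC50 divided by the HIV-1IIIB IC50, tested in parallel.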

[6] = test system: Human immunodeficiency virus 1; assay: Antiviral activity against HIV-1 subtype C V022829 infected in human MT4 cells assessed as inhibition of viral replication relative to HIV-1 3B; format: functional; procedure, shortened: as §2
[7] = test system: Human immunodeficiency virus 1; assay: Antiviral activity against HIV-1 SM030 harboring NNTRI 100I mutant infected in human MT4 cells assessed as inhibition of viral replication relative to HIV-1 3B; format: functional; procedure, shortened: as §2
[8] = test system: Human immunodeficiency virus 1; assay: Antiviral activity against HIV-1 subtype D V022819 infected in human MT4 cells assessed as inhibition of viral replication relative to HIV-1 3B; format: functional; procedure, shortened: as §2
[9] = test system: Human immunodeficiency virus 1; assay: Antiviral activity against HIV-1 subtype D V022818 infected in human MT4 cells assessed as inhibition of viral replication relative to HIV-1 3B; format: functional; procedure, shortened: as §2
[10] = test system: Human immunodeficiency virus 1; assay: Antiviral activity against HIV-1 SM052 harboring NNTRI 101E and 103N mutant infected in human MT4 cells assessed as inhibition of viral replication relative to HIV-1 3B; format: functional; procedure, shortened: as §2
[11] = test system: Human immunodeficiency virus 1; assay: Antiviral activity against HIV-1 subtype H V022827 harboring NNRTI V179I mutant infected in human MT4 cells assessed as inhibition of viral replication relative to HIV-1 3B; format: functional; procedure, shortened: as §2
[12] = test system: Human immunodeficiency virus 1; assay: Antiviral activity against HIV-1 subtype CRF01_AE V029521 infected in human MT4 cells assessed as inhibition of viral replication relative to HIV-1 3B; format: functional; procedure, shortened: as §3
[13] = test system: Human immunodeficiency virus 1; assay: Antiviral activity against HIV-1 subtype B V022810 harboring NNRTI A98S andK101R mutant infected in human MT4 cells assessed as inhibition of viral replication relative to HIV-1 3B; format: functional; procedure, shortened: as §2
[14] = test system: Human immunodeficiency virus 1; assay: Antiviral activity against HIV-1 SM058 harboring NNTRI 227L and 106A mutant infected in human MT4 cells assessed as inhibition of viral replication relative to HIV-1 3B; format: functional; procedure, shortened: as §2
[15] = test system: Human immunodeficiency virus 1; assay: Antiviral activity against HIV-1 subtype CRF02_AG V022826 infected in human MT4 cells assessed as inhibition of viral replication relative to HIV-1 3B; format: functional; procedure, shortened: as §2
[16] = test system: Human immunodeficiency virus 1; assay: Antiviral activity against HIV-1 subtype CRF05_DF V022823 infected in human MT4 cells assessed as inhibition of viral replication relative to HIV-1 3B; format: functional; procedure, shortened: as §2
[17] = test system: Human immunodeficiency virus 1; assay: Antiviral activity against HIV-1 subtype CRF02_AG V022808 infected in human MT4 cells assessed as inhibition of viral replication relative to HIV-1 3B; format: functional; procedure, shortened: as §2
[18] = test system: Human immunodeficiency virus 1; assay: Antiviral activity against HIV-1 subtype B V022813 infected in human MT4 cells assessed as inhibition of viral replication relative to HIV-1 3B; format: functional; procedure, shortened: as §2
[19] = test system: Human immunodeficiency virus 1; assay: Antiviral activity against HIV-1 subtype B V022809 infected in human MT4 cells assessed as inhibition of viral replication relative to HIV-1 3B; format: functional; procedure, shortened: as §2
[20] = test system: Human immunodeficiency virus 1; assay: Antiviral activity against HIV-1 subtype C V022816 infected in human MT4 cells assessed as inhibition of viral replication relative to HIV-1 3B; format: functional; procedure, shortened: as §3
[21] = test system: Human immunodeficiency virus 1; assay: Antiviral activity against HIV-1 subtype CRF02_AG V022830 infected in human MT4 cells assessed as inhibition of viral replication relative to HIV-1 3B; format: functional; procedure, shortened: as §2
[22] = test system: Human immunodeficiency virus 1; assay: Antiviral activity against HIV-1 subtype B V022811 infected in human MT4 cells assessed as inhibition of viral replication relative to HIV-1 3B; format: functional; procedure, shortened: as §3
[23] = test system: Human immunodeficiency virus 1; assay: Antiviral activity against HIV-1 subtype CRF02_AG V022825 infected in human MT4 cells assessed as inhibition of viral replication relative to HIV-1 3B; format: functional; procedure, shortened: as §2
[24] = test system: Human immunodeficiency virus 1; assay: Antiviral activity against HIV-1 SM026 harboring NNTRI 103N and 181C mutant infected in human MT4 cells assessed as inhibition of viral replication relative to HIV-1 3B; format: functional; procedure, shortened: as §2
[25] = test system: Human immunodeficiency virus 1; assay: Antiviral activity against HIV-1 subtype B V022814 infected in human MT4 cells assessed as inhibition of viral replication relative to HIV-1 3B; format: functional; procedure, shortened: as §2
[26] = test system: Human immunodeficiency virus 1; assay: Antiviral activity against HIV-1 subtype C V022831 infected in human MT4 cells assessed as inhibition of viral replication relative to HIV-1 3B; format: functional; procedure, shortened: as §2
[27] = test system: Human immunodeficiency virus 1; assay: Antiviral activity against HIV-1 subtype H V022828 harboring NNRTI K101Q and V179I mutant infected in human MT4 cells assessed as inhibition of viral replication relative to HIV-1 3B; format: functional; procedure, shortened: as §2
[28] = test system: Human immunodeficiency virus 1; assay: Antiviral activity against HIV-1 SM024 harboring NNTRI 190A mutant infected in human MT4 cells assessed as inhibition of viral replication relative to HIV-1 3B; format: functional; procedure, shortened: as §2
[29] = test system: Human immunodeficiency virus 1; assay: Antiviral activity against HIV-1 SM007 harboring NNTRI 103N mutant infected in human MT4 cells assessed as inhibition of viral replication relative to HIV-1 3B; format: functional; procedure, shortened: as §2
[30] = test system: Human immunodeficiency virus 1; assay: Antiviral activity against HIV-1 subtype B V022807 infected in human MT4 cells assessed as inhibition of viral replication relative to HIV-1 3B; format: functional; procedure, shortened: as §3
[31] = test system: Human immunodeficiency virus 1; assay: Antiviral activity against HIV-1 SM002 harboring NNTRI 181C mutant infected in human MT4 cells assessed as inhibition of viral replication relative to HIV-1 3B; format: functional; procedure, shortened: as §2
[32] = test system: Human immunodeficiency virus 1; assay: Antiviral activity against HIV-1 subtype CRF01_AE V022821 infected in human MT4 cells assessed as inhibition of viral replication relative to HIV-1 3B; format: functional; procedure, shortened: as §3
[33] = test system: Human immunodeficiency virus 1; assay: Antiviral activity against HIV-1 subtype CRF05_DF V022833 harboring NNRTI V179I mutant infected in human MT4 cells assessed as inhibition of viral replication relative to HIV-1 3B; format: functional; procedure, shortened: as §2
[34] = test system: Human immunodeficiency virus 1; assay: Antiviral activity against HIV-1 subtype CRF05_DF V022824 harboring NNRTI V106I mutant infected in human MT4 cells assessed as inhibition of viral replication relative to HIV-1 3B; format: functional; procedure, shortened: as §2
[35] = test system: Human immunodeficiency virus 1; assay: Antiviral activity against HIV-1 subtype D V022832 infected in human MT4 cells assessed as inhibition of viral replication relative to HIV-1 3B; format: functional; procedure, shortened: as §2
[36] = test system: Human immunodeficiency virus 1; assay: Antiviral activity against HIV-1 SM034 harboring NNTRI 188L mutant infected in human MT4 cells assessed as inhibition of viral replication relative to HIV-1 3B; format: functional; procedure, shortened: as §2
[37] = test system: Human immunodeficiency virus 1; assay: Antiviral activity against HIV-1 SM012 harboring NNTRI 108I mutant infected in human MT4 cells assessed as inhibition of viral replication relative to HIV-1 3B; format: functional; procedure, shortened: as §2
[38] = test system: Human immunodeficiency virus 1; assay: Antiviral activity against HIV-1 subtype CRF01_AE V029525 infected in human MT4 cells assessed as inhibition of viral replication relative to HIV-1 3B; format: functional; procedure, shortened: as §3
[39] = test system: Human immunodeficiency virus 1; assay: Antiviral activity against HIV-1 SM051 harboring NNTRI 100I and 103N mutant infected in human MT4 cells assessed as inhibition of viral replication relative to HIV-1 3B; format: functional; procedure, shortened: as §2
[40] = test system: Human immunodeficiency virus 1; assay: Antiviral activity against HIV-1 subtype O V029524 harboring NNRTI A98G, V179E and Y181C mutant infected in human MT4 cells assessed as inhibition of viral replication relative to HIV-1 3B; format: functional; procedure, shortened: as §2
[41] = test system: Human immunodeficiency virus 1; assay: Antiviral activity against HIV-1 subtype B V022812 harboring NNRTI V179I mutant infected in human MT4 cells assessed as inhibition of viral replication relative to HIV-1 3B; format: functional; procedure, shortened: as §2
[42] = test system: Human immunodeficiency virus 1; assay: Antiviral activity against HIV-1 subtype F V029522 infected in human MT4 cells assessed as inhibition of viral replication relative to HIV-1 3B; format: functional; procedure, shortened: as §2
[43] = test system: Human immunodeficiency virus 1; assay: Antiviral activity against HIV-1 subtype CRF01_AE V022820 infected in human MT4 cells assessed as inhibition of viral replication relative to HIV-1 3B; format: functional; procedure, shortened: as §2

CCCCCCCCCc1ccc(OCCOCCOCCOCCOCCOCCOCCOCCOCCO)cc1 [NONOXYNOL 9]
CC50 [1]: 0.003%
CC50 [2]: 0.07%

CC(C)Nc1cccnc1N1CCN(C(=O)c2cc3cc(NS(C)(=O)=O)ccc3[nH]2)CC1 [DELAVIRDINE]
Ratio IC50 [3]: 2.7
Ratio IC50 [4]: 2.6
Ratio IC50 [5]: 4.9
Ratio IC50 [6]: 2.7
Ratio IC50 [7]: 215
Ratio IC50 [8]: 2.3
Ratio IC50 [9]: 0.9
Ratio IC50 [10]: 90
Ratio IC50 [11]: 0.3
Ratio IC50 [12]: 4.4
Ratio IC50 [13]: 2.7
Ratio IC50 [14]: 10
Ratio IC50 [15]: 1.3
Ratio IC50 [16]: 0.6
Ratio IC50 [17]: 0.6
Ratio IC50 [18]: 0.7
Ratio IC50 [19]: 2.6
Ratio IC50 [20]: 5.3
Ratio IC50 [21]: 0.9
Ratio IC50 [22]: 3.7
Ratio IC50 [23]: 1.9
Ratio IC50 [24]: 621
Ratio IC50 [25]: 1.9
Ratio IC50 [26]: 2.6
Ratio IC50 [27]: 2
Ratio IC50 [28]: 2
Ratio IC50 [29]: 105
Ratio IC50 [30]: 3.6
Ratio IC50 [31]: 83
Ratio IC50 [32]: 2.3
Ratio IC50 [33]: 0.6
Ratio IC50 [34]: 1.3
Ratio IC50 [35]: 1.1
Ratio IC50 [36]: 12
Ratio IC50 [37]: 2
Ratio IC50 [38]: 20
Ratio IC50 [39]: 621
Ratio IC50 [40]: 140
Ratio IC50 [41]: 6

Cc1ccnc2c1NC(=O)c1cccnc1N2C1CC1 [NEVIRAPINE]
Ratio IC50 [3]: 0.8
Ratio IC50 [4]: 1.4
Ratio IC50 [5]: 1
Ratio IC50 [6]: 0.6
Ratio IC50 [7]: 5
Ratio IC50 [8]: 1
Ratio IC50 [9]: 0.5
Ratio IC50 [10]: 22
Ratio IC50 [11]: 0.4
Ratio IC50 [12]: 1.4
Ratio IC50 [13]: 1.7
Ratio IC50 [14]: 22
Ratio IC50 [15]: 0.4
Ratio IC50 [42]: 2.1
Ratio IC50 [16]: 0.9
Ratio IC50 [17]: 0.8
Ratio IC50 [18]: 1
Ratio IC50 [19]: 5
Ratio IC50 [20]: 3.8
Ratio IC50 [21]: 1.3
Ratio IC50 [22]: 3.4
Ratio IC50 [23]: 0.7
Ratio IC50 [24]: 222
Ratio IC50 [25]: 2.4
Ratio IC50 [26]: 0.9
Ratio IC50 [27]: 1.1
Ratio IC50 [28]: 96
Ratio IC50 [29]: 22
Ratio IC50 [30]: 3.4
Ratio IC50 [31]: 222
Ratio IC50 [32]: 1.2
Ratio IC50 [33]: 1.7
Ratio IC50 [34]: 3.1
Ratio IC50 [35]: 0.9
Ratio IC50 [36]: 222
Ratio IC50 [37]: 1
Ratio IC50 [38]: 7
Ratio IC50 [39]: 22
Ratio IC50 [40]: 89
Ratio IC50 [43]: 1.3
Ratio IC50 [41]: 0.8
